Only some compounds are listed: those with a hit (about 3.9% of all), similar ones and a draw of the others.
SR-BI uptake up = activators of SR-BI mediated HDL lipid uptake. CHO ldlA[mSR-BI] cells, DiI-HDL uptake fluorescence, 3 h; 100 = double the neutral-control signal. activation, % at 12.5 µM. hit rate 0.096% among 320,000;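 active = mean replicate activation of at least 60% and every replicate at or above 60%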;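 note: 0% = median plate neutral-control signal and 100% = twice that signal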
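Test system: SR-BI-overexpressing, LDLR-lacking CHO cells. Measured by: DiI fluorescence, bottom read. Medium: Ham's F12 with 0.5% BSA, HEPES 25 mM, pH 7.4. Timing: 3 h uptake period with compound, 37 °C.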
AHR act = activates the human aryl hydrocarbon receptor; hit rate 2.5% among 320,000; AHR-responsive luciferase reporter cells, luminescence; activation, % at 5 µM; in the data active = activation above about 47%;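 note: 0% = vehicle wells and 100% = reference agonist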
Target sequence (P35869 whole entry, looked up): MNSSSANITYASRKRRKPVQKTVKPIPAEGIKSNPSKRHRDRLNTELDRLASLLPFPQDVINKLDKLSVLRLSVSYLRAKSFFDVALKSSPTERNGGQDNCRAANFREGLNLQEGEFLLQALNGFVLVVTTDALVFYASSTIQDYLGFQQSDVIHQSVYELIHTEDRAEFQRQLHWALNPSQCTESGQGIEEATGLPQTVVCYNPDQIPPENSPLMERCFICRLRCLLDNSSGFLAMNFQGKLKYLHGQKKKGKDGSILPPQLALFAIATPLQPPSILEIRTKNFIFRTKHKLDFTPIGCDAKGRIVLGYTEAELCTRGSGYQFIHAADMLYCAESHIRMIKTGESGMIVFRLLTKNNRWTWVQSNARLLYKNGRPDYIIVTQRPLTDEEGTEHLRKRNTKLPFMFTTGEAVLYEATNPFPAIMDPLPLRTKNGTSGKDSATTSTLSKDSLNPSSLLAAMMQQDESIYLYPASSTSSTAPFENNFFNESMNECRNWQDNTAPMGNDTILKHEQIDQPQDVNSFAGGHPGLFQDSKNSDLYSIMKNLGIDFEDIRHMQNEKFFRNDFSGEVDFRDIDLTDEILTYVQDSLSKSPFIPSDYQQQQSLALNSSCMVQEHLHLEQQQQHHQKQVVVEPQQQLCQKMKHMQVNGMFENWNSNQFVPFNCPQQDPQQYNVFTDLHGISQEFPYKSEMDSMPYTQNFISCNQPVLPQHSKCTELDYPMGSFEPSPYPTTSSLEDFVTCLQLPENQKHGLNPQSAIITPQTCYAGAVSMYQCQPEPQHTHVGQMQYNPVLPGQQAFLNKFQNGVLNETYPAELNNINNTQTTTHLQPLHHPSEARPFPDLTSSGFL
HIF act = HIF pathway transcriptional activation | hit rate 0.32% among 300,000 | activation, % at 7.5 µM (by protocol) | AID 1910 | U2OS HRE-luciferase reporter, luminescence; normalized: DMSO 0%, desferrioxamine 100%;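 active = mean activation of at least 10% of the iron chelator positive control signal, with at least half of replicates also reaching 10%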
GAA850 FXN act = activators of GAA850 frataxin (FXN) promoter | hit rate 0.56% among 360,000 | AID 540364 | activation, % at 6 µM | HEK293 lucGAA850 FXN promoter luciferase reporter, 24 h; percent of 10 µM SAHA response;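 active = activation above the average of all compounds screened plus 3 SD, cutoff fixed separately per campaign, cut at about 7.5% in these data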;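 note: 0% = DMSO wells and 100% = 10 µM SAHA wells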
SR-BI HDL uptake = blocks mouse SR-BI lipid uptake from DiI-HDL | ldlA[mSR-BI] CHO cells, DiI-HDL uptake fluorescence, 3 h | inhibition, % at 12.5 µM | hit rate 0.96% among 320,000 | AID 488896;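 active = mean replicate inhibition of at least 70% and a set share of replicates each scoring 70 or more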;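 note: 0% = median of neutral control wells and 100% = median of positive control wells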
ABCB6 inh 2 = human ABCB6 transporter inhibition; Q9NP58; K562-ABCB6 porphyrin accumulation, flow cytometry, 1 h; active compounds read low; fluorescence ratio to DMSO, % at 10 µM; hit rate 0.19% among 360,000;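 active = fluorescence ratio to DMSO below 75%, the collection mean minus 3 SD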;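 note: signal is porphyrin accumulated inside mitochondria; 100% equals median channel fluorescence of DMSO control wells; lower ratio means ABCB6 inhibition with less porphyrin fluorescence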
Numbers without * were called inactive; ? = inconclusive; · = no result shown.

SMILES	SR-BI uptake up	AHR act	HIF act	GAA850 FXN act	SR-BI HDL uptake	ABCB6 inh 2
COC(=O)c1ccccc1NC(=O)[C@@H]1CCC(=O)N1C1OC(=O)c2c1ccc(OC)c2OC (some centres not stated)	9.5	1.2	0.3	0.7	-9.5	98.0
COCCn1c(SCC(=O)Nc2ccccc2F)nc2c([nH]c3ccccc32)c1=O	-21.7	61.0*	-0.1	-0.2	21.7	97.0
Cc1nn(-c2ccccc2)c(C)c1C(=O)OC/C(O)=C(\C#N)c1nc2ccccc2[nH]1	3.4	24.5	-0.5	-1.7	-3.4	100.0
COc1cccc2c1OCC(C(=O)OCc1cccnc1)=C2	16.5	2.1	0.0	2.5	-16.5	95.0
Cc1ccc(-c2cc(-c3nnc(SCC(=O)NCC(C)C)n3N)c3ccccc3n2)cc1	-67.6	7.4	0.8	-0.2	67.6	93.0
COc1ccc(-c2noc(CNC(=O)Nc3ccc(F)cc3)n2)cc1	-4.2	6.8	-0.2	1.1	4.2	101.0
CCN1N=C(c2ccccc2)Cn2c1nc1ccccc12	0.7	67.2*	0.3	-0.7	-0.7	89.0
NC(=S)NN=C1c2cc(Cl)ccc2-c2c1cc(Cl)cc2[N+](=O)[O-]	-105.4	·	·	-2.9	105.4*	86.0
CCC(CC)c1nnc(NC(=O)c2cccc(S(=O)(=O)N3CCc4ccccc43)c2)s1	22.1	8.3	-0.3	-0.5	-22.1	87.0
Cc1cc(NCCCN2CCOCC2)n2ncc(-c3ccc(Cl)cc3)c2n1	-47.8	26.0	1.6	0.9	47.8	100.0
O=C(N/N=C/c1ccccc1Cl)c1ccncc1	-0.6	3.7	-0.5	0.7	0.6	98.0
CC(=O)N(/N=C1\Sc2ccccc2C1=O)c1cccc(C)c1	1.3	76.5*	4.3	1.3	-1.3	120.0
CCOC(=O)N/N=C/c1cn(CCCOc2ccc(C)cc2)c2ccccc12	-71.5	32.5	1.0	3.4	71.5*	93.0
COC(=O)N/N=C/c1cn(CCOc2ccccc2OC)c2ccccc12	-31.8	60.2*	-0.8	1.0	31.8	95.0
Cc1ccc([N+](=O)[O-])cc1S(=O)(=O)Nc1ccc(-c2ccc(N3CCCC3)nn2)cc1	-14.6	1.8	0.7	2.2	14.6	99.0
O=C(CSCc1ccccc1)Nc1ccc2c(c1)OCO2	3.7	15.3	3.6	1.3	-3.7	90.0
Cc1cc(C(=O)N/N=C/c2cccc([N+](=O)[O-])c2)c(C)o1	-3.5	72.3*	0.4	0.9	3.5	91.0
O=C(c1nn2c(C(F)(F)F)cc(-c3ccccc3)nc2c1Cl)N1CCN2CCCC2C1 (configuration not stated)	-9.4	·	0.1	1.7	9.4	101.0
COc1ccc(N2CCN(C(=S)NCCc3ccccc3)CC2)cc1	-22.2	6.5	2.1	-0.4	22.2	102.0
COc1ccccc1/C=C/C(=O)NCCc1ccccn1	1.4	63.3*	4.2	2.5	-1.4	97.0
CCOC(=O)c1c(C)[nH]c(C(=O)OCc2ccc(C)cc2)c1C	5.3	48.6*	1.7	1.9	-5.3	97.0
COc1ccccc1Oc1ccc(NC(=O)c2ccccc2)cc1	-11.0	-0.4	1.6	4.1	11.0	103.0
CC1=[N+](C)c2c(ccc3cccnc23)C1(C)C	97.3*	·	·	-5.3	-97.3	203.0
COc1cc(/C=N/NC(=O)c2cccnc2)ccc1OCC(=O)Nc1c(C)cc(C)cc1C	-71.0	14.9	-0.1	-0.1	71.0*	98.0
CC(OC(=O)c1cc2sccc2n1C)C(=O)NCc1ccc(F)cc1 (configuration not stated)	-24.2	6.3	0.0	-0.8	24.2	83.0
SMILES	SR-BI uptake up	AHR act	HIF act	GAA850 FXN act	SR-BI HDL uptake	ABCB6 inh 2
O=C(Nc1ccc(NC(=O)c2cc3ccccc3o2)cc1)c1ccc2c(c1)OCCO2	-73.2	-11.4	-2.6	-14.9	73.2*	92.0
Cc1cccc(-n2c(C)cc(/C=C3\NC(=O)NC3=O)c2C)c1	-7.0	81.5*	-0.1	0.0	7.0	104.0
O=C(NC(CO)Cc1ccc([N+](=O)[O-])cc1)C(Cl)Cl (configuration not stated)	2.5	-3.0	-0.5	-0.9	-0.8	99.0
Cc1ccc(S(=O)(=O)N2CCN(c3nc(-c4cccs4)nc4ccccc34)CC2)cc1	·	·	·	0.7	·	97.0
Cc1noc(C(=O)N2CCN(c3ccc(F)cc3)CC2)c1Cl	13.5	47.7*	-0.2	0.3	-13.5	95.0
Cc1ccc(C(=O)OCC(=O)Nc2ccccc2)cc1NC(=O)c1ccco1	7.8	4.1	0.8	2.5	-7.8	102.0
COc1ccc(OC)c2[nH]c(C(=O)N/N=C/c3ccccc3O)cc12	-123.5	13.7	?	-4.0	123.5*	95.0
CNC(=O)c1ccc(NC(=O)c2ccccc2OCc2c(C)noc2C)cc1	·	·	·	1.3	·	99.0
CNC(=S)N(CCc1c(C)[nH]c2ccc(C)cc12)Cc1ccc(OC)c(OC)c1	-61.2	24.7	-0.4	-0.5	61.2	97.0
O=C(c1cc(-c2ccccc2)nc2ccccc12)N1CCN(c2ccccc2O)CC1	-58.1	12.2	-4.0	3.1	58.1	92.0
COc1ccc(NC(=O)CC2C(=O)N(c3ccc(OC)cc3)C(=S)N2NC(=O)c2cccc(F)c2)cc1 (configuration not stated)	28.4	1.7	2.2	-1.8	-28.4	102.0
O=C(NN=Cc1ccccc1O)c1cccc([N+](=O)[O-])c1	-128.5	·	·	-8.2	128.6*	96.0
O=C(COC(=O)CN1C(=O)c2ccccc2C1=O)Nc1ccccc1[N+](=O)[O-]	12.4	3.4	·	-0.3	-12.4	97.0
Cc1cc(C)n(-c2nc3ccccc3c(=O)n2OCC#N)n1	30.6	·	14.1*	2.7	-30.6	96.0
COc1cc(C(=O)Nc2ccc(N3CCCS3(=O)=O)cc2)c([N+](=O)[O-])cc1OC	-81.2	0.8	-1.6	0.4	81.2*	99.0
CCCc1nn(C)c(C(=O)Nc2ccc(CC)cc2)c1Cl	-30.3	23.7	0.4	1.3	30.3	94.0
CCOC(=O)C1(Cc2ccc(OC)cc2)CCN(C(=O)c2cc(C)on2)CC1	6.0	4.8	0.5	1.9	-6.0	96.0
CC(=O)n1c2c(c3ccccc31)OC(N)=C(C#N)C2c1cccc(Cl)c1Cl (configuration not stated)	-23.7	48.5*	0.8	-5.6	23.7	102.0
O=C(N/N=C/c1cccc(O)c1)c1cc(-c2ccc3c(c2)OCO3)n[nH]1	0.0	117.0*	0.1	1.5	0.0	93.0
CCOC(=O)c1c(NCc2ccccc2)n[nH]c1C	-4.3	47.7*	-0.4	1.0	4.3	99.0
